In ChEMBL document CHEMBL4007509, “Structural Optimizations of Thieno[3,2-b]pyrrole Derivatives for the Development of Metabolically Stable Inhibitors of Chikungunya Virus” (J Med Chem, 2017):

What was measured:
[1] = Selectivity index, ratio of CC50 for HEK293T cells to EC50 for full length Gaussia princeps Gluc-tagged Chikungunya virus IMT; format: toxicity; details: human, read-out: Ratio CC50/EC50
[2] = tested on: Chikungunya virus; test: Antiviral activity against full length Gaussia princeps Gluc-tagged Chikungunya virus IMT infected in HEK293T cells assessed as reduction in virus infection after 24 hrs by Gaussia luciferase reporter gene assay; format: functional, cell-based; details: HEK-293T
[3] = Cytotoxicity against HEK293T cells assessed as reduction in cell viability after 24 hrs by CellTiter-Glo luminescent assay; format: cell-based, HEK-293T; details: human
Procedure, shortened: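 HEK 293T cell viability was measured by CellTiter-Glo luminescence after 24 h exposure to serial dilutions. Data were normalized to untreated cells (100%) and reagent background (0%). CC50, the concentration reducing viability by 50%, came from a five-parameter asymmetric fit.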

[4] = tested on: Chikungunya virus; test: Antiviral activity against wild type Chikungunya virus IMT infected in HEK293T cells assessed as reduction in virus infection after 24 hrs by FITC immunofluorescence-based single cell quantification high content screening assay; format: functional; details: HEK-293T
[5] = Half life in human liver microsomes; format: ADME, microsome
Procedure, shortened: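 Compounds were incubated with human liver microsomes. Half-life = ln(2)/slope, where the slope is ln(% detected) plotted against time, using the mean of at least 3 independent experiments.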

SMILES	selectivity ratio [1]	EC50 [2] [µM]	CC50 at 24 h [3] [µM]	EC50 [4] [µM]	half-life [5] [min]
CCCNC(=O)C1CCN(C(=O)c2cc3sc(Br)nc3n2Cc2ccc(OC)cc2)CC1	35	1.06	36.7	2.96	2.99
[2H]C([2H])(c1ccc(OC)cc1)n1c(C(=O)N2CCC(C(=O)NC([2H])(C([2H])([2H])[2H])C([2H])([2H])[2H])CC2)cc2sc(Br)cc21	> 58	1.72	> 100	2	3.8
COc1ccc(Cn2c(C(=O)N3CCC(C(=O)NC(C)C)CC3)cc3sc(Br)cc32)cc1	> 51	1.95	> 100	2.47	3.76
CCCNC(=O)C1CCN(C(=O)c2cc3ccsc3n2Cc2ccc(OC)cc2)CC1	2.6	8.86	23.4	6.5	4.08
CCCNC(=O)[C@H]1[C@@H]2CCC[C@H]1CN(C(=O)c1cc3sc(-c4ccccc4)nc3n1Cc1ccc(OC)cc1)C2	> 10	9.64	> 100	12.5	35.1
[2H]C([2H])(c1ccc(OC)cc1)n1c(C(=O)N2CCC(C(=O)NCCC)CC2)cc2sc(Br)cc21	> 49	2.03	> 100	2.06	3.53
CCCNC(=O)C1CCN(C(=O)c2cc3sc(-c4ccccc4)nc3n2Cc2ccc(OC)cc2)CC1	7.6	3.02	22.9	5.63	40.8
CCCNC(=O)C1CCN(C(=O)c2cc(Br)cn2Cc2ccc(OC)cc2)CC1	2.6	21.4	55	–	2.17
CCCNC(=O)C1CCN(C(=O)c2cc3nc(Br)sc3n2Cc2ccc(OC)cc2)CC1	21	2.22	46.8	3.87	22.1
CCCNC(=O)[C@@H]1C[C@H]2CCC[C@@H](C1)[C@@H]2NC(=O)c1cc2sc(-c3ccccc3)nc2n1Cc1ccc(OC)cc1	> 19	5.32	> 100	> 25	27.2
CCCNC(=O)C1CCN(C(=O)c2cc3occc3n2Cc2ccc(OC)cc2)CC1	6.2	6	37.2	5.24	2.74
